Data as given in ChEMBL document CHEMBL4765365, “Design, synthesis and antitumour evaluation of pyrrolo[1,2-f]-phenanthridine and dibenzo[f,h]pyrrolo[1,2-b]isoquinoline derivatives” (Eur J Med Chem, 2020).
Active and inactive are the calls of the source. No cut-off for these calls is given here.

How the values were obtained:
NCI-H1650 = experiment: Cytotoxicity against human NCI-H1650 cells assessed as reduction in cell viability incubated for 72 hrs by XTT assay; type: functional, cell-based; conditions: NCI-H1650, 72 h
HCT-116 [1] = experiment: Induction of cell cycle arrest in human HCT-116 cells assessed as G0 phase at 0.375 uM measured at 0 hrs by PI staining based flow cytometry analysis (reference value: 0.7 +/- 0.2 %); type: functional
HCT-116 [2] = experiment: Induction of cell cycle arrest in human HCT-116 cells assessed as G2/M phase at 0.375 uM measured at 0 hrs by PI staining based flow cytometry analysis (reference value: 28.9 +/- 1.4 %); type: functional
HCT-116 [3] = experiment: Induction of cell cycle arrest in human HCT-116 cells assessed as G2/M phase at 0.375 uM incubated for 12 hrs by PI staining based flow cytometry analysis (reference value: 21.7 +/- 1.9 %); type: functional
HCT-116 [4] = experiment: Induction of cell cycle arrest in human HCT-116 cells assessed as G0 phase at 0.375 uM incubated for 24 hrs by PI staining based flow cytometry analysis (reference value: 12.5 +/- 5.4 %); type: functional
HCT-116 [5] = experiment: Induction of cell cycle arrest in human HCT-116 cells assessed as G1 phase at 0.375 uM incubated for 36 hrs by PI staining based flow cytometry analysis (reference value: 57.4 +/- 1.3 %); type: functional
HCT-116 [6] = experiment: Induction of cell cycle arrest in human HCT-116 cells assessed as S phase at 0.375 uM incubated for 36 hrs by PI staining based flow cytometry analysis (reference value: 7.9 +/- 3.7 %); type: functional
HCT-116 [7] = experiment: Induction of cell cycle arrest in human HCT-116 cells assessed as G0 phase at 0.75 uM measured at 0 hrs by PI staining based flow cytometry analysis (reference value: 0.7 +/- 0.2 %); type: functional
HCT-116 [8] = experiment: Induction of cell cycle arrest in human HCT-116 cells assessed as G2/M phase at 0.75 uM measured at 0 hrs by PI staining based flow cytometry analysis (reference value: 28.9 +/- 1.4 %); type: functional
HCT-116 [9] = experiment: Induction of cell cycle arrest in human HCT-116 cells assessed as G1 phase at 0.75 uM incubated for 24 hrs by PI staining based flow cytometry analysis (reference value: 55 +/- 9.8 %); type: functional
HCT-116 [10] = experiment: Induction of cell cycle arrest in human HCT-116 cells assessed as S phase at 0.75 uM incubated for 24 hrs by PI staining based flow cytometry analysis (reference value: 21.2 +/- 5.4 %); type: functional
HCT-116 [11] = experiment: Induction of cell cycle arrest in human HCT-116 cells assessed as G0 phase at 0.75 uM incubated for 36 hrs by PI staining based flow cytometry analysis (reference value: 2.5 +/- 0.8 %); type: functional
HCT-116 [12] = experiment: Induction of cell cycle arrest in human HCT-116 cells assessed as G1 phase at 0.75 uM incubated for 36 hrs by PI staining based flow cytometry analysis (reference value: 57.4 +/- 1.3 %); type: functional
HCT-116 [13] = experiment: Induction of cell cycle arrest in human HCT-116 cells assessed as G0 phase at 1.5 uM incubated for 12 hrs by PI staining based flow cytometry analysis (reference value: 2.2 +/- 1.7 %); type: functional
HCT-116 [14] = experiment: Induction of cell cycle arrest in human HCT-116 cells assessed as G1 phase at 1.5 uM incubated for 12 hrs by PI staining based flow cytometry analysis (reference value: 53.6 +/- 4.5 %); type: functional
HCT-116 [15] = experiment: Induction of cell cycle arrest in human HCT-116 cells assessed as G2/M phase at 1.5 uM incubated for 12 hrs by PI staining based flow cytometry analysis (reference value: 21.7 +/- 1.9 %); type: functional
HCT-116 [16] = experiment: Induction of cell cycle arrest in human HCT-116 cells assessed as G1 phase at 1.5 uM incubated for 24 hrs by PI staining based flow cytometry analysis (reference value: 55 +/- 9.8 %); type: functional
NCI-H460 [17] = experiment: Induction of cell cycle arrest in human NCI-H460 cells assessed as G0 phase at 0.75 uM measured at 0 hrs by PI staining based flow cytometry analysis (reference value: 1.3 +/- 0.9 %); type: functional
NCI-H460 [18] = experiment: Induction of cell cycle arrest in human NCI-H460 cells assessed as G2/M phase at 0.75 uM incubated for 12 hrs by PI staining based flow cytometry analysis (reference value: 22.9 +/- 6.8 %); type: functional
NCI-H460 [19] = experiment: Induction of cell cycle arrest in human NCI-H460 cells assessed as G1 phase at 0.75 uM incubated for 36 hrs by PI staining based flow cytometry analysis (reference value: 57.9 +/- 3.6 %); type: functional
NCI-H460 [20] = experiment: Induction of cell cycle arrest in human NCI-H460 cells assessed as G1 phase at 1.5 uM incubated for 12 hrs by PI staining based flow cytometry analysis (reference value: 66 +/- 10 %); type: functional
NCI-H460 [21] = experiment: Induction of cell cycle arrest in human NCI-H460 cells assessed as G2/M phase at 1.5 uM incubated for 12 hrs by PI staining based flow cytometry analysis (reference value: 22.9 +/- 6.8 %); type: functional
NCI-H460 [22] = experiment: Induction of cell cycle arrest in human NCI-H460 cells assessed as G1 phase at 1.5 uM incubated for 24 hrs by PI staining based flow cytometry analysis (reference value: 56.8 +/- 7.6 %); type: functional
NCI-H460 [23] = experiment: Induction of cell cycle arrest in human NCI-H460 cells assessed as G2/M phase at 3 uM measured at 0 hrs by PI staining based flow cytometry analysis (reference value: 25.2 +/- 4 %); type: functional
NCI-H460 [24] = experiment: Induction of cell cycle arrest in human NCI-H460 cells assessed as G2/M phase at 3 uM incubated for 12 hrs by PI staining based flow cytometry analysis (reference value: 22.9 +/- 6.8 %); type: functional
NCI-H460 [25] = experiment: Induction of cell cycle arrest in human NCI-H460 cells assessed as S phase at 3 uM incubated for 36 hrs by PI staining based flow cytometry analysis (reference value: 7.6 +/- 3.9 %); type: functional
NCI-H460 [26] = experiment: Induction of cell cycle arrest in human NCI-H460 cells assessed as G2/M phase at 3 uM incubated for 36 hrs by PI staining based flow cytometry analysis (reference value: 25 +/- 1.2 %); type: functional
NCI-H460 [27] = experiment: Induction of apoptosis in human NCI-H460 cells assessed as early apoptotic cells at 1.5 uM incubated for 48 hrs by annexin V-FITC and PI staining based flow cytometry analysis (reference value: 2 %); type: functional
[28] = Toxicity in nude mouse xenografted with human HCT-116 cells assessed as reduction in body weight at 30 mg/kg, iv administered for 5 days and repeated cycle for 2 days interval and measured on day 24; type: organism-based; conditions: in vivo, 576 h, time 24 day
Procedure, shortened: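 Nude mice carried human HCT116 colorectal xenografts. Dosing was i.v. at 30 mg/kg once daily for five days (QD×5), and this cycle was given twice with a 2-day gap. Body weight was tracked against vehicle-treated mice, with tumour assessment at day 24.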

[29] = Solubility in mixture of ethanol/PEG400/Cremophor EL/0.9% saline; type: physicochemical; conditions: buffer
dsDNA = experiment: Induction of pBR322 DNA interstand crosslink at 1 to 20 uM incubated for 2 hrs by agarose gel electrophoresis assay; conditions: dose 1-20 µM

OCc1cn2c3ccccc3c3ccccc3c2c1CO
IC50 (NCI-H1650): 3.73 µM | Activity (HCT-116 [1]): 0.6% | Activity (HCT-116 [2]): 28.8% | Activity (HCT-116 [3]): 23.2% | Activity (HCT-116 [4]): 13.8% | Activity (HCT-116 [5]): 59.3% | Activity (HCT-116 [6]): 8.2% | Activity (HCT-116 [7]): 0.8% | Activity (HCT-116 [8]): 28.5% | Activity (HCT-116 [9]): 57.4% | Activity (HCT-116 [10]): 8.9% | Activity (HCT-116 [11]): 6.9% | Activity (HCT-116 [12]): 65.1% | Activity (HCT-116 [13]): 1.9% | Activity (HCT-116 [14]): 48.8% | Activity (HCT-116 [15]): 24% | Activity (HCT-116 [16]): 54.5% | Activity (NCI-H460 [17]): 1.8% | Activity (NCI-H460 [18]): 23.7% | Activity (NCI-H460 [19]): 67.8% | Activity (NCI-H460 [20]): 50.7% | Activity (NCI-H460 [21]): 25.1% | Activity (NCI-H460 [22]): 56.3% | Activity (NCI-H460 [23]): 24.6% | Activity (NCI-H460 [24]): 22.8% | Activity (NCI-H460 [25]): 9.6% | Activity (NCI-H460 [26]): 25.6% | Activity (NCI-H460 [27]): 3.6% | Activity [28]: Non-Toxic | solubility [29]: Soluble | Activity (dsDNA): Active
